# Measurements from ChEMBL document CHEMBL4732081, “Development of prohibitin ligands against osteoporosis” (Eur J Med Chem, 2021).
# Active and inactive are the calls of the source. The rule behind the calls is not given here.
# Experiments:
# [1] = Inhibition of osteoclastogenesis in human bone marrow derived CD14+ pre-osteoclasts assessed as blocked of osteoclast differentiation in presence of M-CSF and RANKL at 1 uM measured after 11 days by TRAP staining method relative to control; assay type: functional; settings: 264 h, time 11 day
# Procedure, shortened: (§1)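 Human CD14+ cells came from donor PBMCs by Ficoll centrifugation (500g, 25 min) and CD14 microbead MACS selection. They were seeded at 45 x 10^4 cells/well in α-MEM, 10% FCS, 25 ng/ml hM-CSF. From day 3, medium with 25 ng/ml hM-CSF and 100 ng/ml hRANKL ± compound was changed twice weekly; about 11 days. TRAP-stained multinucleated cells were counted, as % vs RANKL positive control. Monocyte lots differed between series.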
# [2] = Inhibition of osteoclastogenesis in human […] CD14+ pre-osteoclasts assessed as blocked of osteoclast differentiation in presence of M-CSF and RANKL at 10 uM measured after 11 days by TRAP staining method relative to control; assay type: functional; settings: 264 h, time 11 day; procedure, shortened: as §1
# [3] = Inhibition of osteoclastogenesis in human bone marrow derived CD14+ pre-osteoclasts assessed as blocked of osteoclast differentiation in presence of M-CSF and RANKL at 5 uM measured after 11 days by TRAP staining method relative to control; assay type: functional; settings: 264 h, time 11 day; procedure, shortened: as §1
# [4] = Cytotoxicity against human bone marrow derived CD14+ pre-osteoclasts upto 10 uM; assay type: tissue-based; settings: osteoclast
# [5] = molecular target: MAP kinase p38 (Homo sapiens) (UniProt O15264+Q15759+Q16539+P53778); experiment: Effect on p38 phosphorylation in human M-CSF treated human bone marrow derived CD14+ monocytes at 10 uM preincubated for 4 hrs followed by IL-6 stimulation and measured after 15 mins by Western blot assay; settings: Monocyte, time 4.25 hrs
# Procedure, shortened: (§2)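 Human CD14+ monocytes were cultured 3 days with 25 ng/ml M-CSF. They were then treated with vehicle or 10 µM compound for 4 h without FBS and M-CSF, and stimulated with IL-6 (25 ng/mL) for 15 min. Equal-protein lysates were run on SDS-PAGE and transferred to PVDF. Blots were probed overnight at 4°C with primary antibodies, with fluorescent secondary detection.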
# [6] = tested on: Monocyte; experiment: Effect on ERK expression in human M-CSF treated human bone marrow derived CD14+ monocytes at 10 uM preincubated for 4 hrs followed by IL-6 stimulation and measured after 15 mins by Western blot assay; assay type: functional; settings: time 4.25 hrs; procedure, shortened: as §2
# [7] = tested on: Monocyte; experiment: Inhibition of osteoclastogenesis in human bone marrow derived CD14+ monocytes assessed as decrease in RANKL-induced NFATc1 mRNA expression at 1 to 10 uM measured after 4 days by qRT-PCR method; assay type: functional; settings: dose 1-10 µM, time 4.0 day
# Procedure, shortened: (§3)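 CD14+ cells were seeded and, from day 3, treated with 25 ng/ml hM-CSF and 100 ng/ml hRANKL ± compound for 4 days. Target mRNA was measured by qRT-PCR, normalized to GAPDH, with comparative Ct quantification. Each assay was performed in triplicate.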
# [8] = tested on: Monocyte; experiment: Effect on ERK phosphorylation in human M-CSF treated human bone marrow derived CD14+ monocytes at 10 uM preincubated for 4 hrs followed by IL-6 stimulation and measured after 15 mins by Western blot assay; settings: time 4.25 hrs; procedure, shortened: as §2
# [9] = tested on: Monocyte; experiment: Inhibition of osteoclastogenesis in human bone marrow derived CD14+ monocytes assessed as decrease in RANKL-induced Cathepsin K mRNA expression at 1 to 10 uM measured after 4 days by qRT-PCR method; assay type: functional; settings: dose 1-10 µM, time 4.0 day; procedure, shortened: as §3
# [10] = tested on: Monocyte; experiment: Effect on p38 expression in human M-CSF treated human bone marrow derived CD14+ monocytes at 10 uM preincubated for 4 hrs followed by IL-6 stimulation and measured after 15 mins by Western blot assay; assay type: functional, tissue-based; settings: time 4.25 hrs; procedure, shortened: as §2
# [11] = molecular target: Signal transducer and activator of transcription 3 (Homo sapiens) (UniProt P40763); experiment: Inhibition of STAT3 phosphorylation at Ser-727 in human M-CSF treated human bone marrow derived CD14+ monocytes at 10 uM preincubated for 4 hrs followed by IL-6 stimulation and measured after 15 mins by Western blot assay; settings: Monocyte, time 4.25 hrs; procedure, shortened: as §2
# [12] = tested on: Monocyte; experiment: Inhibition of osteoclastogenesis in human bone marrow derived CD14+ monocytes assessed as decrease in RANKL-induced TRAP mRNA expression at 1 to 10 uM measured after 4 days by qRT-PCR method; assay type: functional; settings: dose 1-10 µM, time 4.0 day; procedure, shortened: as §3
# Sequence of Signal transducer and activator of transcription 3 (Homo sapiens) (P40763 whole entry): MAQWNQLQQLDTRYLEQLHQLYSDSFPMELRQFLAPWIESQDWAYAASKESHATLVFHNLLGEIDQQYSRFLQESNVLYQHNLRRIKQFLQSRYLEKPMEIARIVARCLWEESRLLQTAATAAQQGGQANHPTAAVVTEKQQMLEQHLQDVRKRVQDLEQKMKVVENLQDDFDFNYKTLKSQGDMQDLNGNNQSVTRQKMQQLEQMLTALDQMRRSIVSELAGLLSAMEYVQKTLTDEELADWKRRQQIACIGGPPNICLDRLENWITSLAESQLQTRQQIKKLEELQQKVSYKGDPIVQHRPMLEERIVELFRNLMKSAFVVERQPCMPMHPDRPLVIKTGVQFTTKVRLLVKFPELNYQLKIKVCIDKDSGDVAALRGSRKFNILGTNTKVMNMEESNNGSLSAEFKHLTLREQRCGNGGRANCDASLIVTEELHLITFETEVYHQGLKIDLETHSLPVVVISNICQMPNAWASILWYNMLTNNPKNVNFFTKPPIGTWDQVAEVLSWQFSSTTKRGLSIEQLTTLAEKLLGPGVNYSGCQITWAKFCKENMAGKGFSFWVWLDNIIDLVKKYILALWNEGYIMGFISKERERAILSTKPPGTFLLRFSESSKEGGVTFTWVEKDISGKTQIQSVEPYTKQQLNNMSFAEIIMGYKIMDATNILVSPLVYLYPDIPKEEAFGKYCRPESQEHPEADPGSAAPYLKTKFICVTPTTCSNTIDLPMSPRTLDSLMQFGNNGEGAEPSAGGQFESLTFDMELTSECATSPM
SMILES,inhibition at 1 µM [1] [%],inhibition at 10 µM [2] [%],inhibition at 5 µM [3] [%],further results
Cc1ccc(S(=O)(=O)/N=C2\CCCCN2C(C)C)cc1,27.9,6.1,,
COc1ccc(S(=O)(=O)/N=C(\CC2CCCCC2)N(C(C)C)C2CCCC2)cc1,-86,99,26,
C[C@@H]1CCC[C@H](C)N1/C(CC1CCCCC1)=N/S(=O)(=O)C[C@@]12CCC(CC1=O)C2(C)C,-1.5,57.5,,
CCCCC/C(=N\S(=O)(=O)c1ccc(C)cc1)N1[C@H](C)CCC[C@@H]1C,20.9,99.8,,
COc1ccc(S(=O)(=O)/N=C(\CC2CCCCC2)N2CCCCCC2)cc1,-30,88,49,
C[C@@H]1CCC[C@H](C)N1/C(CC1CCCCC1)=N/S(=O)(=O)C(F)(F)F,-1.1,96.1,,
COc1ccc(S(=O)(=O)/N=C(\CC2CCCCC2)N(C(C)C)C2CCSCC2)cc1,-10,93,53,
CC(C)S(=O)(=O)/N=C(\CC1CCCCC1)N1[C@H](C)CCC[C@@H]1C,1.6,12.6,,
C[C@@H]1CCC[C@H](C)N1/C(CC1CCCCC1)=N/S(=O)(=O)c1cccnc1,-23.6,56.1,,
COc1ccc(S(=O)(=O)/N=C(\CC2CCCCC2)N(C(C)C)C2CCCCCCC2)cc1,5,100,88,Activity [4]: Toxic
COc1ccc(S(=O)(=O)/N=C(\CC2CCCCC2)N2[C@H](C)CCC[C@@H]2C)cc1,,98,62,
Cc1ccc(S(=O)(=O)/N=C2\CCCCCN2C(C)C)cc1,27.1,39.3,,
Cc1ccc(S(=O)(=O)/N=C(\C=C2CCCCC2)N2[C@H](C)CCC[C@@H]2C)cc1,25.5,23.3,,
C[C@@H]1CCC[C@H](C)N1/C(CC1CCCCC1)=N/S(=O)(=O)N(C)C,11.8,68.4,,
Cc1ccc(S(=O)(=O)/N=C(\C2CCCCC2)N2[C@H](C)CCC[C@@H]2C)cc1,22.8,24.1,,
COc1ccc(S(=O)(=O)/N=C(\CC2CCCCC2)N(C(C)C)C2CCCCCC2)cc1,-6,99,74,
Cc1ccc(S(=O)(=O)/N=C(\CC2CCCCC2)N2CCCC3CCCCC32)cc1 (centres undefined),33.1,78.9,,
CCCCC1CCCN(C(C)C)/C1=N/S(=O)(=O)c1ccc(C)cc1 (centres undefined),31.9,80.6,,
Cc1ccc(S(=O)(=O)/N=C(\CC2CCCC2)N2[C@H](C)CCC[C@@H]2C)cc1,32.7,91.5,,
CCCCC1CCCCN(C(C)C)/C1=N/S(=O)(=O)c1ccc(C)cc1 (centres undefined),12.1,90.1,,
C[C@@H]1CCC[C@H](C)N1/C(CC1CCCCC1)=N/S(=O)(=O)c1ccccc1,3.3,97.9,,
C[C@@H]1CCC[C@H](C)N1/C(CC1CCCCC1)=N/S(=O)(=O)c1ccccn1,-20.2,44.9,,
Cc1ccc(S(=O)(=O)/N=C(\CC2CCCCC2)N2[C@H](C)CCC[C@@H]2C)cc1,35,97.9,72,Activity [5]: inactive; Activity [6]: inactive; inhibition [7]: Active; Activity [8]: inactive; inhibition [9]: Active; Activity [10]: inactive; inhibition [11]: Active; inhibition [12]: Active
COc1ccc(S(=O)(=O)/N=C(\CC2CCCCC2)N(C(C)C)C2CCOCC2)cc1,-14,39,28,
